The values below come from ChEMBL document CHEMBL4340551, “Design, synthesis and preliminary bioactivity studies of indomethacin derivatives as Bcl-2/Mcl-1 dual inhibitors” (Bioorg Med Chem, 2019).

Assay [1] has as its target Induced myeloid leukemia cell differentiation protein Mcl-1 (Homo sapiens, UniProt Q07820). In words: Inhibition of 5-FAM-tagged Bid-BH3 peptide binding to Mcl1 (unknown origin) by fluorescence polarization assay. Summed up: (§1)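 Competitive fluorescence polarization in which compounds displace labelled Bid-BH3 peptide from the Bcl-2 family protein, read as a fall in mP. IC50 taken from mP versus concentration. Ki calculated from IC50, Kd, and the peptide and protein concentrations.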

Assay [2] deals with Bcl-2-like protein 1 (Homo sapiens, UniProt Q07817). Description: Inhibition of 5-FAM-tagged Bid-BH3 peptide binding to Bcl-XL (unknown origin) by fluorescence polarization assay. Summed up: as §1
Bcl-2-like protein 1, sequence (Q07817 whole entry): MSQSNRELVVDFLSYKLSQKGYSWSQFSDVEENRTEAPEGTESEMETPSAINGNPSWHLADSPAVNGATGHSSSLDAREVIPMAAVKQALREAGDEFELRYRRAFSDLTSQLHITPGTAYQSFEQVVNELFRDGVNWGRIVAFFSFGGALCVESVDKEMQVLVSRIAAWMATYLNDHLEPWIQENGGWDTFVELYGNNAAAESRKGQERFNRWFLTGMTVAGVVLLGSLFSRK
The subject of assay [3] is Jurkat. Description: Antiproliferative activity against human Jurkat cells assessed as reduction in cell growth incubated for 48 hrs by MTT assay. It counts as functional, cell-based. In outline:
(§2)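 PC-3, Jurkat and K562 cells grown in RPMI 1640 with 10% FBS at 37°C, 5% CO2. Cells seeded at 2000-4000 per well and left 8 h before compound addition at a range of concentrations. Exposure 48 h, then 0.5% MTT solution for 4 h. Formazan dissolved in DMSO and absorbance read at 570 nm. IC50 derived from concentrations and inhibitory ratios.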

Assay [4] concerns Jurkat. Description: Induction of apoptosis in human Jurkat cells assessed as necrotic cells level at 40 uM incubated for 48 hrs by annexin-V/FITC and propidium iodide staining based flow cytometry (reference value: 6.29%). It counts as functional.
For assay [5], the target named is T1, Apoptosis regulator Bcl-2 (Homo sapiens, UniProt P10415). In words: Inhibition of 5-FAM-tagged Bid-BH3 peptide binding to Bcl2 (unknown origin) by fluorescence polarization assay.
T1 sequence (P10415 whole entry): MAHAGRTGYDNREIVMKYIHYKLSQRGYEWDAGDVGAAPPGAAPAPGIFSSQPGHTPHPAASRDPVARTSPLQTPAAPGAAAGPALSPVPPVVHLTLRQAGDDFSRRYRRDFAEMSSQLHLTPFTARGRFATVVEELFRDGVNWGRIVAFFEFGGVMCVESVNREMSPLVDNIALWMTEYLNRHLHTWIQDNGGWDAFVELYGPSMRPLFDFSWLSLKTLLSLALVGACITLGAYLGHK
In assay [6] the test system is Jurkat. Description: Induction of apoptosis in human Jurkat cells assessed as necrotic cells level at 20 uM incubated for 48 hrs by annexin-V/FITC and propidium iodide staining based flow cytometry (reference value: 6.29%). It counts as functional.
In assay [7] the test system is Jurkat. Description: Induction of apoptosis in human Jurkat cells assessed as early apoptotic cells level at 20 uM incubated for 48 hrs by annexin-V/FITC and propidium iodide staining based flow cytometry (reference value: 7.02%). It is filed as functional.
Assay [8] has as its system Jurkat. In words: Induction of apoptosis in human Jurkat cells assessed as viable cells level at 20 uM incubated for 48 hrs by annexin-V/FITC and propidium iodide staining based flow cytometry (reference value: 86.5%). It is filed as functional.
Assay [9] has as its system Jurkat. In words: Induction of apoptosis in human Jurkat cells assessed as early apoptotic cells level at 40 uM incubated for 48 hrs by annexin-V/FITC and propidium iodide staining based flow cytometry (reference value: 7.02%). It is filed as functional.
For assay [10], the system named is K562. Description: Antiproliferative activity against human K562 cells assessed as reduction in cell growth incubated for 48 hrs by MTT assay. As to conditions: K562, 48 h; call rule not given here. It counts as functional, cell-based. Summed up:
as §2

The subject of assay [11] is Jurkat. In words: Induction of apoptosis in human Jurkat cells assessed as late apoptotic cells level at 40 uM incubated for 48 hrs by annexin-V/FITC and propidium iodide staining based flow cytometry (reference value: 6.29%). It is filed as functional.
For assay [12], the system named is Jurkat. In words: Induction of apoptosis in human Jurkat cells assessed as late apoptotic cells level at 20 uM incubated for 48 hrs by annexin-V/FITC and propidium iodide staining based flow cytometry (reference value: 6.29%). It is filed as functional.
The test system of assay [13] is Jurkat. In words: Induction of apoptosis in human Jurkat cells assessed as viable cells level at 40 uM incubated for 48 hrs by annexin-V/FITC and propidium iodide staining based flow cytometry (reference value: 86.5%). It is filed as functional.
The target in assay [14] is T1, Apoptosis regulator Bcl-2. Description: Inhibition of 5-FAM-tagged Bid-BH3 peptide binding to Bcl2 (unknown origin) at 100 uM by fluorescence polarization assay relative to untreated control.
For assay [15], the target named is T1, Apoptosis regulator Bcl-2. In words: Potency index, ratio of Ki for WL276 to Ki for test compound for inhibition of 5-FAM-tagged Bid-BH3 peptide binding to Bcl2 (unknown origin) by fluorescence polarization assay.
Assay [16] has as its system PC-3. In words: Antiproliferative activity against human PC3 cells assessed as reduction in cell growth incubated for 48 hrs by MTT assay. As to conditions: PC-3, 48 h. It is filed as functional, cell-based. In outline:
as §2

In assay [17] the target is T1, Apoptosis regulator Bcl-2. In words: Potency index, ratio of Ki for UMI77 to Ki for test compound for inhibition of 5-FAM-tagged Bid-BH3 peptide binding to Bcl2 (unknown origin) by fluorescence polarization assay.
Assay [18] concerns Jurkat. In words: Potency index, ratio of IC50 for WL276 to IC50 for test compound for antiproliferative activity against human Jurkat cells assessed as reduction in cell growth incubated for 48 hrs by MTT assay. It is filed as functional.
For assay [19], the system named is Jurkat. In words: Induction of apoptosis in human Jurkat cells incubated for 48 hrs by annexin-V/FITC and propidium iodide staining based flow cytometry. It is filed as functional, cell-based.

Structures are written as SMILES.

Induced myeloid leukemia cell differentiation protein Mcl-1, sequence (Q07820 whole entry): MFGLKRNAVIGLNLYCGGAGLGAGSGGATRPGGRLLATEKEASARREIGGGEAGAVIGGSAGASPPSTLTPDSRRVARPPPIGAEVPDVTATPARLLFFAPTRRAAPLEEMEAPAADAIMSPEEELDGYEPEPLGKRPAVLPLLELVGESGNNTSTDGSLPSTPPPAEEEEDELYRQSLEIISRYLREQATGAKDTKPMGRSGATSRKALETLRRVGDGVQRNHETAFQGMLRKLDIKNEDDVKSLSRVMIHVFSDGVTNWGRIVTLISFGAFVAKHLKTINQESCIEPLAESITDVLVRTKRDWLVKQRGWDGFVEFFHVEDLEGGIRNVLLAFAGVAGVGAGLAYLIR

Regarding `Cc1ccc(S(=O)(=O)NC(=O)[C@H](Cc2ccccc2)N2C(=O)/C(=C/c3ccc(-c4ccccc4)cc3)SC2=S)cc1`, the inhibitory constant (Ki) in assay [1] turned out to be 1.1 µM; in [2] (read-out: Ki) it was 1.3 µM; in assay [5] (read-out: Ki), 1.5 µM. The IC50 in assay [3] turned out to be 31.8 µM; in [10], 42.3 µM. In addition, the Activity in assay [4] turned out to be 0.3%; in assay [6], 0.22%; in assay [7] it was 15.5%; in assay [8] it was 70.7%; in assay [9], 17.4%; in assay [11], 16.8%. For the same compound, the figures for the Activity in [12] and in assay [13] were 13.6% and 65.5%, respectively.
For `COc1ccc2c(c1)c(CC(=O)NCC(=O)NS(=O)(=O)c1ccc(Cl)c([N+](=O)[O-])c1)c(C)n2C(=O)c1ccc(Cl)cc1`, the inhibition in assay [14] came out at 94%. In assay [5], the Ki result was “Not Active”.
As for `COc1ccc2c(c1)c(CC(=O)N[C@@H](Cc1ccc(OCc3ccc(C#N)cc3)cc1)C(=O)NS(=O)(=O)c1ccc(Cl)c([N+](=O)[O-])c1)c(C)n2C(=O)c1ccc(Cl)cc1`, the results for the Ki in [1], in assay [2] and in assay [5] (read-out: Ki) were 0.53 µM, “Not Active” and 0.47 µM, respectively. The Ratio Ki in [15] lay in the range of 2 to 3; in assay [17] it was 5 to 6. For the same compound, the results for the IC50 in assay [3], in assay [10] and in assay [16] were 83.5 µM, 49.2 µM and 39.3 µM, respectively.
Regarding `COc1ccc2c(c1)c(CC(=O)N[C@@H](Cc1ccc(OCc3ccc(Br)cc3)cc1)C(=O)NS(=O)(=O)c1ccc(Cl)c([N+](=O)[O-])c1)c(C)n2C(=O)c1ccc(Cl)cc1`, the figures for the Ki in assay [1], in [2] and in [5] (read-out: Ki) were 0.44 µM, “Not Active” and 0.44 µM, respectively. Also, the results for the Ratio Ki in assay [15] and in [17] were 2 to 3 and 5 to 6, respectively. Further, the IC50 in assay [3] was found to be 24.7 µM; in assay [10], 35.9 µM; in assay [16], 25.8 µM. For the same compound, the Activity in [4] was 0.81%; in assay [6], 0.51%; in assay [7] it was 21.8%; in assay [8] it was 56.3%; in assay [9] it was 27.5%; in [11], 29.3%. The Activity in assay [12] is 21.3%; in [19], “Dose-dependent effect”; in [13] it was 42.3%. For the same compound, the “Ratio IC50” value in assay [18] is listed as 2.
